# Compound activity as filed in PubChem.
# This is a sample that favours compounds with a hit; in the whole collection about 3.1% have one here.
# OX1R antag-1: human HCRTR1 antagonism | O43613 | CHO/OX1R cells, Fluo-8 calcium fluorescence, orexin A | inhibition, % at 5 µM | actives 0.43% (n = 330,000);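 active = inhibition above its plate's threshold, mean inhibition of all tested compounds on the plate plus 3 SD, cut at about 37% in these data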;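 note: 0% = orexin A challenge wells and 100% = SB-334867-A antagonist wells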
# Target sequence (O43613 whole entry, looked up): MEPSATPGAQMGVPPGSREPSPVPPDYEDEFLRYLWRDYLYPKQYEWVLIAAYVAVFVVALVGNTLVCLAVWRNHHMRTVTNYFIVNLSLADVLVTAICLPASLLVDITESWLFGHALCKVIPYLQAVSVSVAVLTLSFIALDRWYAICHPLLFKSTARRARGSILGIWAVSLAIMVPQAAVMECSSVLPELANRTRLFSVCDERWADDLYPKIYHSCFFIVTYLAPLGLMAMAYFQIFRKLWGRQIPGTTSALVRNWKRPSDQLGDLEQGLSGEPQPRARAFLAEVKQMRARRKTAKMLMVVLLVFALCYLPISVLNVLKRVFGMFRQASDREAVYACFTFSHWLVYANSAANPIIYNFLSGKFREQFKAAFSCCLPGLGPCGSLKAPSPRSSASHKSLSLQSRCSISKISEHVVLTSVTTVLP
# GalR3 antag: antagonists of human GalR3. inhibition, % at 3 µM. O60755. HEK293 GalR3-CNG cAMP membrane potential fluorescence; galR3 body fused to GalR1 C-terminus. actives 0.44% (n = 360,000). AID 651719;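 active = inhibition above the screen-wide average plus 3 SD, cut at about 13% in these data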;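 note: forskolin and galanin both at EC90 stimulate the cells; cAMP rise reported by CNG channel membrane potential dye signal; 0% = forskolin plus galanin with DMSO and 100% = forskolin alone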
# GPR7 antag: human neuropeptides B/W receptor 1 antagonism. GPR7-expressing cells, fluorescence antagonist assay. P48145. inhibition, % at 4.4 µM. AID 1861. actives 1.1% (n = 290,000); in the data active = inhibition above about 16%, passing the limit was not always enough;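 note: cells stimulated with the agonist NPW; 0% = agonist with vehicle and 100% = vehicle without agonist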
# OX1R antag-2: OX1R (human) antagonism; OX1R-expressing cells, FRET antagonist read-out; O43613; AID 485270; actives 1.8% (n = 330,000); inhibition, % at 6.6 µM; in the data active = inhibition mostly above about 38%, no sharp cut-off; inactive = mostly below about 40%;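 note: 0% = agonist challenge alone and 100% = reference antagonist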
# CHO parental Ca: counter-screen: ATP calcium response change in parental CHO cells; actives 0.63% (n = 330,000); parental CHO-K1, ATP-induced calcium, Fluo-8 fluorescence; AID 463079; inhibition, % at 5.6 µM;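 active = inhibition above that plate's mean sample inhibition plus 3 SD, cut at about 26% in these data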;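 note: 0% = ATP-challenged DMSO wells and 100% = DMSO wells without ATP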
#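 test system = CHO parental line | reagent = ATP stimulus | measured by = intracellular calcium via Fluo-8 no-wash fluorescent dye | control set = ATP and no-ATP DMSO wells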
# GalR3 conf: confirmation of human galanin receptor 3 antagonists. inhibition, % at 3 µM. shares compounds with GalR3 antag. HEK293 GalR3 CNG cAMP biosensor, membrane potential fluorescence; galR3 fused to GalR1 carboxy tail; challenged with forskolin and galanin at EC90. actives 59% (n = 1,600);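 active = inhibition above the primary screen's cutoff, the mean inhibition of all screened compounds plus 3 SD, cut at about 13% in these data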;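 note: 0% = forskolin plus galanin and 100% = forskolin alone with DMSO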
# HEK-CNG parental: acts as nonspecific agonist in parental HEK-CNG cells | actives 10% (n = 1,600) | AID 652268 | HEK293-CNG parental cells, cAMP membrane potential fluorescence; normalised: DMSO wells 0%, forskolin wells 100% | shares compounds with GalR3 antag | activation, % at 3 µM; in the data active = activation above about 1.3%
# * hit, by the source's call; . = not tested or not shown.
SMILES,OX1R antag-1,GalR3 antag,GPR7 antag,OX1R antag-2,CHO parental Ca,GalR3 conf,HEK-CNG parental
COc1ccc(C2=CC(c3ccc4c(c3)OCO4)c3c(c4ccccc4oc3=O)O2)cc1OC (centres undefined),.,36.2*,.,.,.,42.1*,0.8
CCCOP(=O)(OCCC)C(NC(=O)c1ccccc1)=C(Cl)Cl,-11.4,-3.5,-2.7,32.7,-3.3,.,.
O=C(NCCO)c1nsnc1NCCCl,-7.6,.,3.3,23.8,13.2,28.4*,-0.2
CNc1cc(Cl)c2nonc2c1[N+](=O)[O-],.,39.1*,51.1*,.,.,31.3*,0.4
C[C@]12CC[C@H]3C(CCC4(O)CC(O)CC[C@]34C=O)C1=CC[C@H]2c1ccc(=O)oc1 (some centres undefined),-10.1,16.7*,3.2,-7.0,-12.0,41.7*,2.7*
O=C(COC(=O)c1cc(Br)cc(Br)c1O)NC12CC3CC(CC(C3)C1)C2,.,-4.1,.,.,.,.,.
CCCCn1nnnc1C(c1ccnc2ccccc12)N1CCC2(CC1)C(=O)NCN2c1ccccc1 (centres undefined),.,-6.1,.,.,.,.,.
